In ChEMBL document CHEMBL1122337, “Syntheses of iron bis(pyridoxal isonicotinoylhydrazone)s and the in vivo iron-removal properties of some pyridoxal derivatives” (J Med Chem, 1983):

How the values were obtained:
Assay type in all cases: ADME, organism-based
[1] = system: Rattus norvegicus; experiment: % distribution of the radioiron in rat kidney followed by intravenous injection of chelating agent; conditions: in vivo
[2] = system: Rattus norvegicus; experiment: % distribution of the radioiron in rat liver followed by intravenous injection of chelating agent; conditions: in vivo
[3] = species on record: Rattus norvegicus; experiment: […] determined in urine of rat followed by […] of chelating agent; conditions: in vivo, iv
How it was run: (§1)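 Normal rats. Storage iron was labelled with [⁵⁹Fe]ferritin, given im as 1 mL in sterile normal saline (0.2–0.4 μCi ⁵⁹Fe/mL, 40 μg ferritin iron). The ferritin was prepared in vivo from [⁵⁹Fe]citrate in iron-dextran-loaded rats. Chelator was given separately afterwards, 40 mg im as aqueous solution. Blood, liver, spleen and kidney were gamma-counted. Stool and urine were collected separately in metabolic cages. Results are percent of injected ⁵⁹Fe.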

[4] = system: Rattus norvegicus; experiment: % distribution of the radioiron in rat spleen followed by intravenous injection of chelating agent; conditions: in vivo
[5] = system: Rattus norvegicus; experiment: % distribution of the radioiron in blood of rat followed by intravenous injection of chelating agent; conditions: in vivo
[6] = species on record: Rattus norvegicus; experiment: […] determined in faces of rat followed by […] of chelating agent; conditions: in vivo, iv; how it was run: as §1
[7] = system: Rattus norvegicus; experiment: % excretion of radioiron determined in urine of rat followed by intravenous injection of transferrin preincubated with 10 mg of chelating agent; conditions: in vivo
How it was run: (§2)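 Normal rats. Fresh rat plasma was labelled with ⁵⁹FeCl₃ plus excess citrate (citrate:Fe >50:1; final 0.5 μCi ⁵⁹Fe/mL). It was preincubated with 10 mg chelating agent and 1 mL was injected iv. Blood (1 mL), weighed liver portions, and whole spleen and kidney were counted in a well-type gamma counter. Feces and urine were collected separately in metabolic cages. Results are percent of injected ⁵⁹Fe ± SD.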

[8] = system: Rattus norvegicus; experiment: % excretion of radioiron determined in feces of rat followed by intravenous injection of transferrin pre-incubated with 10 mg of chelating agent; conditions: in vivo; how it was run: as §2
[9] = system: Rattus norvegicus; experiment: % distribution of the radioiron in rat kidney followed by intravenous injection of transferrin pre-incubated with 10 mg of chelating agent; conditions: in vivo; how it was run: as §2
[10] = system: Rattus norvegicus; experiment: % distribution of the radioiron in rat spleen followed by intravenous injection of transferrin pre-incubated with 10 mg of chelating agent; conditions: in vivo; how it was run: as §2
[11] = system: Rattus norvegicus; experiment: % distribution of the radioiron in rat liver followed by intravenous injection of transferrin preincubated with 10 mg of chelating agent; conditions: in vivo; how it was run: as §2
[12] = system: Rattus norvegicus; experiment: % distribution of the radioiron in blood of rats followed by intravenous injection of transferrin pre-incubated with 10 mg of chelating agent; conditions: in vivo; how it was run: as §2

Structure (SMILES)	Distribution [1] [%]	Distribution [2] [%]	Distribution [3] [%]	Distribution [4] [%]	Distribution [5] [%]	Distribution [6] [%]	Distribution [7] [%]	Distribution [8] [%]	Distribution [9] [%]	Distribution [10] [%]	Distribution [11] [%]	Distribution [12] [%]
CC(=O)OCc1cnc(C)c(O)c1/C=N\NC(=O)c1ccncc1	–	–	–	–	–	–	0.8	10.4	0.8	0.6	15.7	31.7
Cc1ncc(CO)c(/C=N/Nc2nc(-c3ccccc3)cs2)c1O	0.5	66.7	0.04	0.6	19.6	8.2	–	–	–	–	–	–
Cc1ncc(CO)c(/C=N/NC(=O)c2cccnc2)c1O	–	–	–	–	–	–	0.3	6	1	0.9	16.2	39.6
Cc1ncc(CO)c(/C=N/NC(=O)c2ccnc3ccccc23)c1O	–	–	–	–	–	–	0.4	6.8	1	0.6	12.6	27.9
CC(=O)N(O)CCCCCNC(=O)CCC(=O)N(O)CCCCCNC(=O)CCC(=O)N(O)CCCCCN [DEFEROXAMINE]	0.3	71.3	0.08	0.4	1.8	15.5	62.9	18.7	0.6	0.2	3	7.4

The next lines start with the values.

Distribution [1] [%]	Distribution [2] [%]	Distribution [3] [%]	Distribution [4] [%]	Distribution [5] [%]	Distribution [6] [%]	Distribution [7] [%]	Distribution [8] [%]	Distribution [9] [%]	Distribution [10] [%]	Distribution [11] [%]	Distribution [12] [%]	Structure (SMILES)
0.3	82.4	0.09	1	12.3	4.1	–	–	–	–	–	–	Cc1ncc(CO)c(/C=N/NC(N)=O)c1O
0.4	60.2	0.01	0.8	19.1	6.5	–	–	–	–	–	–	Cc1csc(N/N=C/c2c(CO)cnc(C)c2O)n1
0.4	63.8	0.03	0.7	19	8.6	–	–	–	–	–	–	CCOC(=O)N/N=C/c1c(CO)cnc(C)c1O
0.4	63.2	0.08	0.55	19.4	7.3	–	–	–	–	–	–	Cc1ncc(CO)c(/C=N/NC(=O)OC(C)(C)C)c1O
–	–	–	–	–	–	0.02	3.3	0.8	0.6	14.7	27	COc1ccc(COC(=O)N/N=C/c2c(CO)cnc(C)c2O)cc1
0.3	78.7	0.05	0.5	2.3	12	4.3	32.8	0.6	0.4	9.6	32	Cc1ncc(CO)c(/C=N/NC(=O)c2ccncc2)c1O [PYRIDOXAL ISONICOTINOYL HYDRAZONE]
